Published values of several laboratories.
Lines come from different studies, so protocols differ.
Observed: enzyme activity
RET: Proto-oncogene tyrosine-protein kinase receptor Ret (RET, Homo sapiens, UniProt P07949)

Cc1ccc(C(=O)Nc2ccc(CN3CCN(C)CC3)c(C(F)(F)F)c2)cc1C#Cc1cnc2cccnn12  remaining activity (RET; 23.5 nM): 1.3%
CCOc1ccccc1NC(=O)Nc1cc(OC)c2nc(NC(=O)c3ccccc3)sc2c1  remaining activity (RET; inhibitor, radiometric; 0.1 µM): 118%
Cc1sc(C(=O)NC2COC2)cc1-n1cc(NC(=O)Nc2c(F)cccc2Cl)cn1  remaining activity (RET; inhibitor; 10 µM): 113%
COc1ccc(-c2cn3cc(C(=O)N4CC(O)C4)nc3c(=O)n2C)c(F)c1  remaining activity (RET; inhibitor, radiometric; 10 µM): 111%
O=C(Nc1cnn(-c2csc(C(=O)NC3COC3)c2)c1)Nc1c(F)cccc1Cl  remaining activity (RET; inhibitor; 5 µM): 98.1%
CCN(CC)CCNC(=O)c1c(C)[nH]c(/C=C2\C(=O)Nc3ccc(F)cc32)c1C  remaining activity (RET; inhibitor; 1 µM): 0%
COCC(=O)Nc1cc(C(=O)NCCc2cnn(C)c2)cc2ncn(CCc3ccccc3)c12  remaining activity (RET; inhibitor, radiometric; 0.1 µM): 118%
COc1cc(Cl)c(C(=O)N[C@@H](CN[C@H]2CC[C@@H](N)CC2)Cc2ccc(C#N)cc2)cc1-c1ccc(CN[C@H](C)c2ccc(C)cc2)o1  remaining activity (RET; inhibitor; 1 µM): 110%
CCCOc1ccc(OC)c(F)c1C(=O)c1ccc(C(=O)N[C@@H]2CNC[C@H]2NC(=O)c2ccc3[nH]ncc3c2)cc1  remaining activity (RET; inhibitor; 50 nM): 100%
Cc1[nH]c(/C=C2\C(=O)Nc3ccc(F)cc32)c(C)c1C(=O)N[C@H]1CCN(C(=O)N(C)C)C1  remaining activity (RET; inhibitor; 0.1 µM): 62%
CC(C)(C)c1nc2c(s1)c1nc(N)ncc1c1ccc(NS(=O)(=O)c3c(F)cccc3F)c(F)c12  remaining activity (RET; inhibitor, radiometric; 1 µM): 69%
Cc1cnc(NC2CCOCC2)nc1-n1cnc(C(=O)NC(CN)c2cc(F)cc(Cl)c2)c1 (stereo not shown)  remaining activity (Proto-oncogene tyrosine-protein kinase receptor Ret (RET, Homo sapiens, UniProt P07949, V804M); inhibitor, radiometric; 1 µM): 100%
CCOc1ccc(NC(=O)Nc2cc(OC)c3nc(NC(=O)c4ccccc4)sc3c2)cc1  remaining activity (RET; inhibitor, radiometric; 0.1 µM): 115%
